≈ marks a conversion by molar mass, not a printed value. Calls of active or inactive are those of the source.
Tests used:
[1] = tested on: UACC-62; test: Cytotoxicity against human UACC62 cells by sulforhodamine B assay; type: functional
How it was run: (§1)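 NCI Developmental Therapeutics Program 60-cell-line human tumor panel screen, run at NCI. A single-concentration pre-screen was followed by a five-concentration dose-response in 10-fold steps. GI50 is the concentration that reduces growth of treated cells to half that of untreated control cells. TGI is the concentration that completely halts growth.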

[2] = tested on: IGROV-1; test: Cytotoxicity against human IGROV1 cells by sulforhodamine B assay; type: functional; how it was run: as §1
[3] = tested on: PC-3; test: Cytotoxicity against human PC3 cells by sulforhodamine B assay; type: functional; how it was run: as §1
[4] = tested on: SK-MEL-2; test: Cytotoxicity against human SK-MEL-2 cells assessed as cell growth at 8 nM by sulforhodamine B assay relative to control; type: functional; conditions: read-out: Activity
[5] = tested on: HCT-116; test: Cytotoxicity against human HCT116 cells assessed as cell growth at 8 nM by sulforhodamine B assay relative to control; type: functional; conditions: read-out: Activity
[6] = tested on: NCI-H522; test: Cytotoxicity against human NCI-H522 cells assessed as cell growth at 8 nM by sulforhodamine B assay relative to control; type: functional; conditions: read-out: Activity
[7] = tested on: NCI-H460; test: Cytotoxicity against human NCI-H460 cells assessed as cell growth at 8 nM by sulforhodamine B assay relative to control; type: functional; conditions: read-out: Activity
[8] = tested on: Cryptococcus neoformans; test: Antimicrobial activity against Cryptococcus neoformans ATCC 90113 by CLSI method; type: functional, organism-based
[9] = tested on: MDA-MB-231; test: Cytotoxicity against human MDA-MB-231 cells by sulforhodamine B assay; type: functional; how it was run: as §1
[10] = tested on: Hs-578T; test: Cytotoxicity against human Hs578T cells by sulforhodamine B assay; type: functional; how it was run: as §1
[11] = tested on: MDA-MB-231; test: Antitumor activity against human MDA-MB-231 cells xenografted in mouse assessed as tumor cell killing at 4.7 mg/kg, ip qd for 4 days by MTT assay; type: functional, organism-based; set-up: dose 4.7 mg/kg
How it was run: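 Hollow-fiber assay in mice. Tumor lines were grown in RPMI-1640 with 10% FBS and 2 mM glutamine. Cells at 2 × 10^6 cells/ml were loaded into 1 mm PVDF fibers (500,000 Da cutoff), heat-sealed at 2 cm and held 24–48 h at 37 °C, 5% CO2 before implantation. Compound was given IP. Fibers were collected the day after the fourth treatment for MTT (OD 540 nm, group means). A ≥50% cut in percent net growth versus vehicle counted as positive.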

[12] = tested on: OVCAR-8; test: Cytotoxicity against human OVCAR8 cells assessed as cell growth at 8 nM by sulforhodamine B assay relative to control; type: functional; conditions: read-out: Activity
[13] = tested on: SK-OV-3; test: Cytotoxicity against human SKOV3 cells assessed as cell growth at 8 nM by sulforhodamine B assay relative to control; type: functional; conditions: read-out: Activity
[14] = tested on: MDA-MB-231; test: Cytotoxicity against human MDA-MB-231 cells assessed as cell growth at 8 nM by sulforhodamine B assay relative to control; type: functional; conditions: read-out: Activity
[15] = tested on: NCI-H23; test: Cytotoxicity against human NCI-H23 cells assessed as cell growth at 80 nM by sulforhodamine B assay relative to control; type: functional; conditions: read-out: Activity
[16] = tested on: HCC 2998; test: Cytotoxicity against human HCC2998 cells assessed as cell growth at 80 nM by sulforhodamine B assay relative to control; type: functional; conditions: read-out: Activity
[17] = tested on: IGROV-1; test: Cytotoxicity against human IGROV1 cells assessed as cell growth at 80 nM by sulforhodamine B assay relative to control; type: functional; conditions: read-out: Activity
[18] = tested on: MCF7; test: Cytotoxicity against human MCF7 cells assessed as cell growth at 80 nM by sulforhodamine B assay relative to control; type: functional; conditions: read-out: Activity
[19] = tested on: BT-549; test: Cytotoxicity against human BT549 cells assessed as cell growth at 80 nM by sulforhodamine B assay relative to control; type: functional; conditions: read-out: Activity
How it was run: (§2)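 Run at NCI in the DTP 60-cell-line human tumor panel by standard procedure. Compounds were first screened at a single concentration, then tested at five tenfold-spaced concentrations. GI50 is the concentration reducing treated-cell growth to half that of untreated controls; TGI is the concentration completely halting growth.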

[20] = tested on: HOP-62; test: Cytotoxicity against human HOP62 cells assessed as cell growth at 800 nM by sulforhodamine B assay relative to control; type: functional; conditions: read-out: Activity
[21] = tested on: NCI-H23; test: Cytotoxicity against human NCI-H23 cells assessed as cell growth at 800 nM by sulforhodamine B assay relative to control; type: functional; conditions: read-out: Activity
[22] = tested on: NCI-H522; test: Cytotoxicity against human NCI-H522 cells assessed as cell growth at 800 nM by sulforhodamine B assay relative to control; type: functional; conditions: read-out: Activity
[23] = tested on: SK-MEL-5; test: Cytotoxicity against human SK-MEL-5 cells assessed as cell growth at 800 nM by sulforhodamine B assay relative to control; type: functional; conditions: read-out: Activity
[24] = tested on: PC-3; test: Cytotoxicity against human PC3 cells assessed as cell growth at 800 nM by sulforhodamine B assay relative to control; type: functional; conditions: read-out: Activity
[25] = tested on: DU-145; test: Cytotoxicity against human DU145 cells assessed as cell growth at 800 nM by sulforhodamine B assay relative to control; type: functional; conditions: read-out: Activity
[26] = tested on: NCI/ADR-RES; test: Cytotoxicity against human NCI/ADR-RES cells assessed as cell growth at 800 nM by sulforhodamine B assay relative to control; type: functional; conditions: read-out: Activity
[27] = tested on: T47D; test: Cytotoxicity against human T47D cells assessed as cell growth at 800 nM by sulforhodamine B assay relative to control; type: functional; conditions: read-out: Activity
[28] = tested on: SR; test: Cytotoxicity against human SR cells assessed as cell growth at 8 uM by sulforhodamine B assay relative to control; type: functional; conditions: read-out: Activity
[29] = tested on: HCT-116; test: Cytotoxicity against human HCT116 cells assessed as cell growth at 8 uM by sulforhodamine B assay relative to control; type: functional; conditions: read-out: Activity
[30] = tested on: HT-29; test: Cytotoxicity against human HT-29 cells assessed as cell growth at 8 uM by sulforhodamine B assay relative to control; type: functional; conditions: read-out: Activity
[31] = tested on: OVCAR-3; test: Cytotoxicity against human OVCAR3 cells assessed as cell growth at 8 uM by sulforhodamine B assay relative to control; type: functional; conditions: read-out: Activity
[32] = tested on: OVCAR-4; test: Cytotoxicity against human OVCAR4 cells assessed as cell growth at 8 uM by sulforhodamine B assay relative to control; type: functional; conditions: read-out: Activity
[33] = tested on: SK-OV-3; test: Cytotoxicity against human SKOV3 cells assessed as cell growth at 8 uM by sulforhodamine B assay relative to control; type: functional; conditions: read-out: Activity
[34] = tested on: PC-3; test: Cytotoxicity against human PC3 cells assessed as cell growth at 8 uM by sulforhodamine B assay relative to control; type: functional; conditions: read-out: Activity
[35] = tested on: DU-145; test: Cytotoxicity against human DU145 cells assessed as cell growth at 8 uM by sulforhodamine B assay relative to control; type: functional; conditions: read-out: Activity; how it was run: as §2
[36] = tested on: NCI/ADR-RES; test: Cytotoxicity against human NCI/ADR-RES cells assessed as cell growth at 8 uM by sulforhodamine B assay relative to control; type: functional; conditions: read-out: Activity
[37] = tested on: HOP-62; test: Cytotoxicity against human HOP62 cells assessed as cell growth at 80 uM by sulforhodamine B assay relative to control; type: functional; conditions: read-out: Activity
[38] = tested on: MOLT-4; test: Cytotoxicity against human MOLT4 cells by sulforhodamine B assay; type: functional; how it was run: as §1

For C/C=C1\NC(=O)[C@H](Cc2ccccc2)NC(=O)[C@@H](C(C)C)NC(=O)[C@@H]([C@@H](C)CC)NC(=O)[C@H](NC(=O)[C@H](NC(=O)[C@H](CCCNCc2ccc(N3CCOCC3)cc2)NC(=O)[C@H]2CCCN2C(=O)[C@H](NC(=O)[C@@H](NC(=O)[C@@H](NC(=O)[C@H](NC(=O)CCCC(C)C)C(C)C)[C@@H](C)O)C(C)C)C(C)C)[C@@H](C)CC)[C@@H](C)OC(=O)[C@H](C(C)C)NC1=O, the GI50 [1] was 1350 nM, the LC50 [1] was 4270 nM and the TGI ([1]; read-out: pTGI (converted)) was 2400 nM. For the same compound, the GI50 [2] was 813 nM, the TGI ([2]; read-out: pTGI (converted)) was 2000 nM and the LC50 [3] was 741 nM. For the same compound, the GI50 ([3]; read-out: GI50) was 156 nM, the TGI ([3]; read-out: TGI) was 340 nM and the GI50 ([3]; read-out: pGI50 (converted)) was 155 nM. It also gave a TGI ([3]; read-out: pTGI (converted)) of 339 nM, a growth at 0.008 µM [4] of 105% and a growth at 0.008 µM [5] of 102%. It also gave a growth at 0.008 µM [6] of 99%, a growth at 0.008 µM [7] of 99% and an IC50 [8] of 1730 nM. The MFC [8] was 10 µM (≈ 16.5 µg/mL), the MIC [8] was 5 µM (≈ 8.27 µg/mL) and the GI50 [9] was 2630 nM. The LC50 [9] was > 75900 nM, the TGI ([9]; read-out: pTGI (converted)) was 15500 nM and the LC50 [10] was > 75900 nM. It also gave a GI50 ([10]; read-out: GI50) of 453 nM, a TGI ([10]; read-out: TGI) of 444 nM and a GI50 ([10]; read-out: pGI50 (converted)) of 457 nM. For the same compound, the TGI ([10]; read-out: pTGI (converted)) was 2040 nM, the Activity [11] was “inactive” and the growth at 0.008 µM [12] was 99%. For the same compound, the growth at 0.008 µM [13] was 107%, the growth at 0.008 µM [14] was 95% and the growth at 0.08 µM [15] was 99%. The growth at 0.08 µM [16] was 98%, the growth at 0.08 µM [17] was 106% and the growth at 0.08 µM [18] was 107%. The growth at 0.08 µM [19] was 95%, the growth at 0.8 µM [20] was 95% and the growth at 0.8 µM [21] was 103%. The growth at 0.8 µM [22] was 101%, the growth at 0.8 µM [23] was 90% and the growth at 0.8 µM [24] was -51%. For the same compound, the growth at 0.8 µM [25] was -77%, the growth at 0.8 µM [26] was 85% and the growth at 0.8 µM [27] was -23%. The growth at 8 µM [28] was 15%, the growth at 8 µM [29] was -66% and the growth at 8 µM [30] was -68%. It also gave a growth at 8 µM [31] of -72%, a growth at 8 µM [32] of -59% and a growth at 8 µM [33] of -87%. It also gave a growth at 8 µM [34] of -91%, a growth at 8 µM [35] of -96% and a growth at 8 µM [36] of -43%. For the same compound, the growth at 80 µM [37] was -55%, the GI50 [38] was 20400 nM and the LC50 [38] was > 75900 nM. The TGI ([38]; read-out: pTGI) was > 75900 nM.

From ChEMBL document CHEMBL1921722, “In vitro and in vivo evaluation of select kahalalide F analogs with antitumor and antifungal activities” (Bioorg Med Chem, 2011)
